Where “and” joins values, the source holds several entries; their conditions need not be identical. Identical values can stand only once. Entries after “also recorded” stand apart in the source; their conditions may differ.

The conditions of data set [1]: competition with equimolar amounts of ligands with gallium, cited from earlier work.
Data set [2] can be described thus: Subject tolerability to radiotracer administration. Format: in vivo, human.
The nature of data set [3]: Normal organ dosimetry from whole body PET and urine collection, OLINDA/EXM. Format: in vivo, human. In short, it runs like this:
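Eight men received up to ~232 MBq IV. Six top-of-skull to mid-thigh PET scans (10 beds × 90 s) started ~1, 20, 40, 60, 120 and 150 min. Two low-dose CTs gave attenuation correction. Urine from voids after scans 4 and 6 was gamma-counted. Organ activities came from PET images; cortical bone from femur shaft density × 2130 cm3. Time-activity curves fitted mono/bi-exponentially or by Riemann sum.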

For data set [4] the following is noted: normal CD-1 IGS male mice, 60 min; cited from earlier work.
For data set [5], the system named is prostate cancer osseous metastases. Format: in vivo, human. In short, it runs like this:
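Tracer given IV to men with prostate cancer and known or suspected bone metastases. 60-min dynamic PET from injection over a known or suspected lesion site, then skull-base to mid-thigh PET/CT at ~90 and 180 min. SUVpeak from 1 cm spheres on lesions, blood pool and normal bone. List-mode data subsampled to emulate lower activities (10 replicates, TOF OSEM, 4-mm voxels). Lesion SNR = Lmax/Lmax SD, decay-corrected.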

Setting [6] is: 8 male humans, Standard Adult Male phantom.
[7] abbreviates: injected activity of 166.5 MBq (4.5 mCi).

For `O=C(O)CN(CCN(CC(=O)O)Cc1ccccc1O)Cc1ccccc1O` [HBED, N, N’-bis(2-hydroxybenzyl)ethylenediamine-N,N’-diacetic acid], the “out complexes DOTA by” value in data set [1] (versus DOTA) was 99%. The “out complexes NOTA by” value in data set [1] (versus NOTA) was 43%.
As to “[^68Ga]Ga-3-(3-(((carboxymethyl)(2-((carboxymethyl)(5-(3-((diphosphonomethyl)amino)-3-oxopropyl)-2-hydroxybenzyl)amino)ethyl)amino)methyl)-4-hydroxyphenyl)propanoic acid [[^68Ga]Ga-P15-041]”, the “changes in vital signs before and after injection” value in data set [2] (13 subjects) is given as “No clinically significant changes”. The “tolerability / adverse events” value in data set [2] (administered to 13 subjects (12 completed protocol)) was “well-tolerated with no reports of serious adverse events”. For the same molecule, in data set [3] (setting [6]), the “Effective dose equivalent, Mean” value worked out at 2.31E-02 mSv/MBq; the “Effective dose, Mean” value was 0.0173 ± 0.0036 mSv/MBq and 1.73E-02 mSv/MBq; the “absorbed dose estimate, Adrenals, Mean” value is recorded as 1.02E-02 mSv/MBq; the “absorbed dose estimate, Brain, Mean” value is recorded as 3.57E-03 mSv/MBq. In addition, in data set [3] (setting [6]), the “absorbed dose estimate, Breasts, Mean” value is recorded as 8.07E-03 mSv/MBq; the “absorbed dose estimate, Gallbladder wall, Mean” value is 1.03E-02 mSv/MBq; the “absorbed dose estimate, Heart Wall, Mean” value is reported as 1.98E-02 mSv/MBq; the “absorbed dose estimate, Kidneys, Mean” value was 4.93E-02 mSv/MBq. Also, in data set [3] (setting [6]), the “absorbed dose estimate, Liver, Mean” value was 8.16E-03 mSv/MBq; the “absorbed dose estimate, Lower large intestine wall, Mean” value was 1.29E-02 mSv/MBq; the “absorbed dose estimate, Lungs, Mean” value is on record as 1.73E-02 mSv/MBq; the “absorbed dose estimate, Muscle, Mean” value is reported as 9.19E-03 mSv/MBq. In data set [3] (setting [6]), the “absorbed dose estimate, Osteogenic cells, Mean” value is on record as 2.63E-02 mSv/MBq; the “absorbed dose estimate, Ovaries, Mean” value was 1.16E-02 mSv/MBq; the “absorbed dose estimate, Pancreas, Mean” value is 1.03E-02 mSv/MBq; the “absorbed dose estimate, Red Marrow, Mean” value was 8.04E-03 mSv/MBq. In addition, in data set [3] (setting [6]), the “absorbed dose estimate, Skin, Mean” value is recorded as 7.85E-03 mSv/MBq; the “absorbed dose estimate, Small intestine, Mean” value is 2.41E-02 mSv/MBq; the “absorbed dose estimate, Spleen, Mean” value is recorded as 1.17E-02 mSv/MBq; the “absorbed dose estimate, Stomach wall, Mean” value is reported as 9.77E-03 mSv/MBq. In data set [3] (setting [6]), the “absorbed dose estimate, Testes, Mean” value is 9.57E-03 mSv/MBq; the “absorbed dose estimate, Thymus, Mean” value is reported as 9.26E-03 mSv/MBq; the “absorbed dose estimate, Thyroid, Mean” value was 8.92E-03 mSv/MBq; the “absorbed dose estimate, Total Body, Mean” value is recorded as 1.07E-02 mSv/MBq. Besides, in data set [3] (setting [6]), the “absorbed dose estimate, Upper large intestine wall, Mean” value was 1.97E-02 mSv/MBq and the “absorbed dose estimate, Uterus, Mean” value was 1.33E-02 mSv/MBq. The “absorbed dose estimate, Urinary bladder wall, Mean” value in data set [3] (8 male humans, Standard Adult Male phantom, highest individual organ dose) was 0.135 mSv/MBq and 1.35E-01 mSv/MBq. In data set [3] (setting [7]), the “absorbed dose to the kidneys” value is reported as 8.2 mSv, the “absorbed dose to the urinary bladder wall” value was 22.5 mSv and the effective dose came to 2.9 mSv. The “bone uptake (retention)” value in data set [4] was 23.5 % injected activity/g. Besides, the “uptake in bone lesions” value in data set [5] (PET/CT, patients with prostate cancer bone metastases) is “accumulated in known bone lesions; also recorded: lesion uptake consistently above background”. The “activity concentrations in blood and normal bone” value in data set [5] (dynamic cohort, n=4, compared to sites of osseous metastasis) is “low compared to sites of osseous metastasis”. Besides, the “clearance from blood and soft tissue” value in data set [5] (human PET) was “cleared rapidly from blood and soft tissue”.
For the molecule `O=C(O)CN1CCN(CC(=O)O)CCN(CC(=O)NC(P(=O)(O)O)P(=O)(O)O)CCN(CC(=O)O)CC1.[68Ga]` [[^68Ga]Ga-BPAMD, reference compound], the “bone uptake (retention)” value in data set [4] is on record as 9.2 % injected activity/g.

Source of the values: article PMC7311273 (Nuclear medicine and biology, 2020).
